Measured values as given in publication PMC3839042 (Biochemistry, 2013).

Columns and labels:
[1] = biological target: T1, S100A2 (Homo sapiens, UniProt P29034); experiment: Acrylamide dynamic quenching of peptide Trp in S100A2 complex; assay type: binding; details: Stern-Volmer constant
Summary of the method: (§1)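 Trp quenching was run on 4–8 μM peptide with or without saturating S100 protein, in binding buffer (20 mM Tris, 0.2 mM EDTA, 1 mM TCEP, pH 7.5) containing 5 mM CaCl2 or 5 mM EDTA. Acrylamide was titrated to about 0.6 M final. Intensities were dilution-corrected, fitted to a modified Stern-Volmer equation with a static term, and averages reported.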

[2] = biological target: T2, S100B (Homo sapiens, UniProt P04271); experiment: Acrylamide dynamic quenching of peptide Trp in S100B complex; assay type: binding; details: Stern-Volmer constant
T2 sequence (P04271 2-92 limits assumed): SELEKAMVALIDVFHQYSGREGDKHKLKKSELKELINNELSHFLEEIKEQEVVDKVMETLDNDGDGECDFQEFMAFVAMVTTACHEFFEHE
Summary of the method: as §1

[3] = biological target: T1, S100A2; experiment: ITC titration of TRTK12 peptides with S100A2; details: heat capacity change upon binding, slope of ΔHcal vs temperature
[4] = biological target: T3, S100P (Homo sapiens, UniProt P25815); experiment: Steady-state emission fluorescence titration with S100P; assay type: binding; details: Trp emission
T3 sequence (P25815 1-95): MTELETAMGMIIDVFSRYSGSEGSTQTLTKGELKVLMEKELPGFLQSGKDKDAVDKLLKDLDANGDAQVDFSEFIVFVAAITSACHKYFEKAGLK

[5] = biological target: T3, S100P; experiment: ITC titration of TRTK12 peptides with S100P; assay type: binding; details: for ΔCp, exp: heat capacity change upon binding, slope of ΔHcal vs temperature, ITC
[6] = biological target: T2, S100B; experiment: ITC titration of TRTK12 peptides with S100B; assay type: binding
[7] = ITC fit, Equation 1, 5 mM CaCl2

T1 sequence (P29034 whole entry): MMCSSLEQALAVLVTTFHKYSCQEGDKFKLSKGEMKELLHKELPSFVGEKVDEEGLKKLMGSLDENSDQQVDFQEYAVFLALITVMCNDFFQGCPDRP

| S100A2+Peptide KSV ([1]; 5 mM CaCl2) [M⁻¹] | S100B+Peptide KSV ([2]; saturating S100B, 5 mM CaCl2) [M⁻¹] | ΔCp, exp [3] [kJ·mol^−1·K^−1] | changes in the emission fluorescence intensity of the tryptophan upon peptide binding or dissociation [4] | ΔCp, exp [5] [kJ·mol^−1·K^−1] | S100A2+Peptide KSV ([1]; in the presence of 150mM NaCl) | S100B+Peptide KSV ([2]; in the presence of 150mM NaCl) | Kd [6] [µM] | stoichiometry n (peptides per S100B dimer) [6, 7] | stoichiometry n (peptides per S100P dimer) [5, 7] | SMILES |
| --- | --- | --- | --- | --- | --- | --- | --- | --- | --- | --- |
| 8.9 ± 0.2 | 2.8 ± 0.1 | −0.9 ± 0.1 | no observable changes | −1.2 ± 0.1 |  |  |  |  |  | CC[C@H](C)[C@H](NC(=O)[C@H](CCCCN)NC(=O)[C@H](CC(N)=O)NC(=O)[C@H](Cc1c[nH]c2ccccc12)NC(=O)[C@H](CC(=O)O)NC(=O)[C@H](C)NC(=O)[C@H](CCCCN)NC(=O)[C@@H](NC(=O)[C@H](CCCNC(=N)N)NC(=O)[C@@H](NC(C)=O)[C@@H](C)O)[C@@H](C)O)C(=O)N[C@@H](CC(C)C)C(=O)N[C@@H](CO)C(N)=O [TRTKM5] |
|  | 7.5 ± 0.1 |  |  | −1.3 ± 0.1 |  |  |  |  |  | CC[C@H](C)[C@H](NC(=O)[C@H](CCCCN)NC(=O)[C@@H](NC(=O)[C@H](CCCNC(=N)N)NC(=O)[C@@H](NC(C)=O)[C@@H](C)O)[C@@H](C)O)C(=O)N[C@@H](CC(=O)O)C(=O)N[C@@H](Cc1c[nH]c2ccccc12)C(=O)N[C@@H](CC(N)=O)C(=O)N[C@@H](CCCCN)C(=O)N[C@@H](C)C(=O)N[C@@H](CC(C)C)C(=O)N[C@@H](CO)C(N)=O [TRTKM10] |
| 4.3 ± 0.2 | 2.4 ± 0.1 | −0.8 ± 0.1 |  | −0.9 ± 0.1 |  |  |  |  |  | CC[C@H](C)[C@H](NC(=O)[C@H](CCCCN)NC(=O)[C@H](CC(N)=O)NC(=O)[C@H](Cc1c[nH]c2ccccc12)NC(=O)[C@H](CC(=O)O)NC(=O)[C@@H](NC(=O)[C@H](CCCCN)NC(=O)[C@@H](NC(=O)[C@H](CCCNC(=N)N)NC(=O)[C@H](C)NC(C)=O)[C@@H](C)O)[C@@H](C)CC)C(=O)N[C@@H](CC(C)C)C(=O)N[C@@H](CO)C(N)=O [TRTKM1] |

Further lines, the compound ahead of its results:

| SMILES | S100A2+Peptide KSV ([1]; 5 mM CaCl2) [M⁻¹] | S100B+Peptide KSV ([2]; saturating S100B, 5 mM CaCl2) [M⁻¹] | ΔCp, exp [3] [kJ·mol^−1·K^−1] | changes in the emission fluorescence intensity of the tryptophan upon peptide binding or dissociation [4] | ΔCp, exp [5] [kJ·mol^−1·K^−1] | S100A2+Peptide KSV ([1]; in the presence of 150mM NaCl) | S100B+Peptide KSV ([2]; in the presence of 150mM NaCl) | Kd [6] [µM] | stoichiometry n (peptides per S100B dimer) [6, 7] | stoichiometry n (peptides per S100P dimer) [5, 7] |
| --- | --- | --- | --- | --- | --- | --- | --- | --- | --- | --- |
| CC[C@H](C)[C@H](NC(=O)[C@H](CCCCN)NC(=O)[C@@H](NC(=O)[C@H](CCCNC(=N)N)NC(=O)[C@@H](NC(C)=O)[C@@H](C)O)[C@@H](C)O)C(=O)N[C@@H](C)C(=O)N[C@@H](Cc1c[nH]c2ccccc12)C(=O)N[C@@H](CC(N)=O)C(=O)N[C@@H](CCCCN)C(=O)N[C@H](C(=O)N[C@@H](CC(C)C)C(=O)N[C@@H](CO)C(N)=O)[C@@H](C)CC [TRTKM6] |  |  | −0.7 ± 0.1 | no observable changes | −0.9 ± 0.1 | 4.7 ± 0.1 ^a M^−1 | 3.7 ± 0.1 ^a M^−1 |  |  |  |
| CC[C@H](C)[C@H](NC(=O)[C@H](C)NC(=O)[C@H](CC(N)=O)NC(=O)[C@H](Cc1c[nH]c2ccccc12)NC(=O)[C@H](CC(=O)O)NC(=O)[C@@H](NC(=O)[C@H](CCCCN)NC(=O)[C@@H](NC(=O)[C@H](CCCNC(=N)N)NC(=O)[C@@H](NC(C)=O)[C@@H](C)O)[C@@H](C)O)[C@@H](C)CC)C(=O)N[C@@H](CC(C)C)C(=O)N[C@@H](CO)C(N)=O [TRTKM9] | 6.1 ± 1.1 | 7.2 ± 0.2 | −0.4 ± 0.1 | no observable changes | −1.0 ± 0.1 |  |  | 1.7 ± 0.1 |  |  |
| CC[C@H](C)[C@H](NC(=O)[C@H](CCCCN)NC(=O)[C@H](CC(N)=O)NC(=O)[C@H](Cc1c[nH]c2ccccc12)NC(=O)[C@H](CC(=O)O)NC(=O)[C@@H](NC(=O)[C@H](CCCCN)NC(=O)[C@@H](NC(=O)[C@H](CCCNC(=N)N)NC(=O)[C@@H](NC(C)=O)[C@@H](C)O)[C@@H](C)O)[C@@H](C)CC)C(=O)N[C@@H](C)C(=O)N[C@@H](CO)C(N)=O [TRTKM11] | 8.7 ± 0.2 | 7.2 ± 0.1 | −1.6 ± 0.1 |  | −1.8 ± 0.1 |  |  |  | 1 | 1 |
